Measured values published in ChEMBL document CHEMBL4028848, “Discovery of N-{4-[5-(4-Fluorophenyl)-3-methyl-2-methylsulfanyl-3H-imidazol-4-yl]-pyridin-2-yl}-acetamide (CBS-3595), a Dual p38α MAPK/PDE-4 Inhibitor with Activity against TNFα-Related Diseases” (J Med Chem, 2017).
Active and inactive are the calls of the source. The rule behind the calls is not given here.

How the values were obtained:
[1] = biological target: Tyrosine-protein kinase Lyn (Homo sapiens) (UniProt P07948); experiment: Inhibition of Lyn (unknown origin) at 10 uM relative to control
[2] = AUC (0 to t) in fed human at 10 mg, po administered as single dose; format: ADME, organism-based; settings: in vivo
Procedure, shortened: (§1)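 Placebo-controlled, single-blind, randomized, consecutive-dosing study in healthy subjects given single oral doses, with 10 mg also given fasting and fed in a crossover. Plasma parent and active metabolite were measured predose and from 0.25 to 36 h post dose. PK parameters were derived from individual concentration–time profiles and reported as means.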

[3] = Fraction unbound in human plasma; format: ADME, cell-free
Procedure, shortened: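 Plasma protein binding measured in human, Sprague–Dawley rat and Cynomolgus monkey plasma at 1, 10 and 30 μM compound. Reported as unbound fraction (%).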

[4] = biological target: Mitogen-activated protein kinase 13 (Homo sapiens) (UniProt O15264); experiment: Inhibition of p38MAPK delta (unknown origin) at 10 uM relative to control
[5] = biological target: 3',5'-cyclic-AMP phosphodiesterase 4C (Homo sapiens, UniProt Q08493); experiment: Inhibition of human PDE4C1 expressed in sf9 cells
[6] = Half life in fasting human at 10 mg, po administered as single dose; format: ADME, organism-based; settings: in vivo
Procedure, shortened: (§2)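 Oral single-dose PK; plasma concentrations of parent and metabolite measured. Dogs: blood sampled 0.25 to 24 h after dosing. Humans: healthy subjects, placebo-controlled single-blind randomized consecutive dosing, plasma sampled predose and 0.25–36 h post dose. 10 mg also given fasting and fed in crossover. Parameters derived from individual concentration–time profiles.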

[7] = Cmax in fed human at 10 mg, po administered as single dose; format: ADME, organism-based; parameters: dose 10 mg, route oral; settings: in vivo; procedure, shortened: as §1
[8] = Half life in human at 50 mg, po administered as single dose; format: ADME, organism-based; settings: in vivo; procedure, shortened: as §2
[9] = Tmax in fasting human at 10 mg, po administered as single dose; format: ADME, organism-based; settings: in vivo
Procedure, shortened: (§3)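 Healthy subjects received single oral doses of 10, 20, 30 or 50 mg in a placebo-controlled, single-blind, randomized consecutive-dose study; 10 mg was also given fasting vs fed in a crossover. Plasma drug was sampled pre-dose and from 0.25 to 36 h post-dose. Mean Tmax was taken from individual concentration–time profiles.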

[10] = biological target: cGMP-specific 3',5'-cyclic phosphodiesterase (Homo sapiens) (UniProt O76074); experiment: Inhibition of PDE5 in human U937 cells assessed as [3H]cAMP hydrolysis at 10 uM; format: cell-based
[11] = biological target: RAF proto-oncogene serine/threonine-protein kinase (Homo sapiens) (UniProt P04049); experiment: Inhibition of c-RAF (unknown origin) at 10 uM relative to control
[12] = AUC (0 to infinity) in human at 50 mg, po administered as single dose; format: ADME, organism-based; parameters: dose 50 mg, time infinity, route oral; settings: in vivo; procedure, shortened: as §1
[13] = Cmax in fasting human at 10 mg, po administered as single dose; format: ADME, organism-based; parameters: dose 10 mg, route oral; settings: in vivo; procedure, shortened: as §1
[14] = Tmax in female Sprague-Dawley rat at 30 mg/kg, po by LC-MS/MS analysis; format: ADME, organism-based; settings: in vivo
[15] = Cmax in human at 50 mg, po administered as single dose; format: ADME, organism-based; parameters: dose 50 mg, route oral; settings: in vivo
[16] = AUC (0 to infinity) in human at 30 mg, po administered as single dose; format: ADME, organism-based; parameters: dose 30 mg, time infinity, route oral; settings: in vivo; procedure, shortened: as §1
[17] = AUC (0 to t) in human at 30 mg, po administered as single dose; format: ADME, organism-based; settings: in vivo; procedure, shortened: as §1
[18] = Cmax in human at 10 mg, po administered as single dose; format: ADME, organism-based; parameters: dose 10 mg, route oral; settings: in vivo; procedure, shortened: as §2
[19] = biological target: 3',5'-cyclic-AMP phosphodiesterase 4A (Homo sapiens, UniProt P27815); experiment: Inhibition of human PDE4A4 expressed in sf9 cells
[20] = biological target: Mitogen-activated protein kinase 9 (Homo sapiens) (UniProt P45984); experiment: Inhibition of JNK2alpha2 (unknown origin) at 10 uM relative to control
Homo sapiens [21] = experiment: Toxicity in human assessed as effect on CNS at 50 mg, po administered as single dose; format: organism-based; settings: in vivo
Procedure, shortened: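 Single oral 50 mg dose given to healthy subjects in a placebo-controlled, single-blind, randomized FIH study. Adverse events, vital signs and physical findings were recorded, including CNS effects.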

[22] = biological target: T1, 3',5'-cyclic-AMP phosphodiesterase 4D (Homo sapiens, UniProt Q08499); experiment: Inhibition of human PDE4D2 expressed in sf9 cells
[23] = AUC (0 to t) in human at 50 mg, po administered as single dose; format: ADME, organism-based; settings: in vivo; procedure, shortened: as §1
[24] = Tmax in human at 10 mg, po administered as single dose; format: ADME, organism-based; settings: in vivo; procedure, shortened: as §3
[25] = AUC (0 to infinity) in human at 10 mg, po administered as single dose; format: ADME, organism-based; parameters: dose 10 mg, time infinity, route oral; settings: in vivo; procedure, shortened: as §1
[26] = AUC (0 to infinity) in fasting human at 10 mg, po administered as single dose; format: ADME, organism-based; parameters: dose 10 mg, time infinity, route oral; settings: in vivo; procedure, shortened: as §1
[27] = AUC (0 to t) in human at 10 mg, po administered as single dose; format: ADME, organism-based; settings: in vivo; procedure, shortened: as §1
[28] = Cmax in human at 20 mg, po administered as single dose; format: ADME, organism-based; parameters: dose 20 mg, route oral; settings: in vivo; procedure, shortened: as §2
[29] = Tmax in human at 50 mg, po administered as single dose; format: ADME, organism-based; settings: in vivo; procedure, shortened: as §3
[30] = AUC (0 to t) in human at 20 mg, po administered as single dose; format: ADME, organism-based; settings: in vivo; procedure, shortened: as §1
[31] = biological target: Mitogen-activated protein kinase 14 (Homo sapiens, UniProt Q16539); experiment: Inhibition of P38 MAPKalpha in LPS-stimulated human whole blood assessed as decrease in TNFalpha level
[32] = Half life in human at 30 mg, po administered as single dose; format: ADME, organism-based; settings: in vivo; procedure, shortened: as §2
[33] = Half life in human at 10 mg, po administered as single dose; format: ADME, organism-based; settings: in vivo; procedure, shortened: as §2
[34] = Tmax in human at 20 mg, po administered as single dose; format: ADME, organism-based; settings: in vivo; procedure, shortened: as §3
[35] = AUC (0 to t) in fasting human at 10 mg, po administered as single dose; format: ADME, organism-based; settings: in vivo; procedure, shortened: as §1
[36] = Half life in fed human at 10 mg, po administered as single dose; format: ADME, organism-based; settings: in vivo; procedure, shortened: as §2
[37] = Inhibition of PDE4 in human U937 cells assessed as [3H]cAMP hydrolysis; format: cell-based
[38] = AUC (0 to infinity) in human at 20 mg, po administered as single dose; format: ADME, organism-based; parameters: dose 20 mg, time infinity, route oral; settings: in vivo; procedure, shortened: as §1
[39] = biological target: 3',5'-cyclic-AMP phosphodiesterase 4B (Homo sapiens, UniProt Q07343); experiment: Inhibition of human PDE4B1 expressed in sf9 cells
[40] = Tmax in human at 30 mg, po administered as single dose; format: ADME, organism-based; settings: in vivo; procedure, shortened: as §3
Homo sapiens [41] = species on record: Homo sapiens; experiment: Inhibition of PDE3 in human U937 cells assessed as [3H]cAMP hydrolysis at 10 uM; format: cell-based
[42] = Tmax in fed human at 10 mg, po administered as single dose; format: ADME, organism-based; settings: in vivo; procedure, shortened: as §3
[43] = biological target: T1, 3',5'-cyclic-AMP phosphodiesterase 4D; experiment: Inhibition of human PDE4D3 expressed in sf9 cells
[44] = Half life in human at 20 mg, po administered as single dose; format: ADME, organism-based; settings: in vivo; procedure, shortened: as §2
[45] = AUC (0 to infinity) in fed human at 10 mg, po administered as single dose; format: ADME, organism-based; parameters: dose 10 mg, route oral, time infinity; settings: in vivo; procedure, shortened: as §1
[46] = Cmax in human at 30 mg, po administered as single dose; format: ADME, organism-based; parameters: dose 30 mg, route oral; settings: in vivo; procedure, shortened: as §2

T1 sequence (Q08499 whole entry): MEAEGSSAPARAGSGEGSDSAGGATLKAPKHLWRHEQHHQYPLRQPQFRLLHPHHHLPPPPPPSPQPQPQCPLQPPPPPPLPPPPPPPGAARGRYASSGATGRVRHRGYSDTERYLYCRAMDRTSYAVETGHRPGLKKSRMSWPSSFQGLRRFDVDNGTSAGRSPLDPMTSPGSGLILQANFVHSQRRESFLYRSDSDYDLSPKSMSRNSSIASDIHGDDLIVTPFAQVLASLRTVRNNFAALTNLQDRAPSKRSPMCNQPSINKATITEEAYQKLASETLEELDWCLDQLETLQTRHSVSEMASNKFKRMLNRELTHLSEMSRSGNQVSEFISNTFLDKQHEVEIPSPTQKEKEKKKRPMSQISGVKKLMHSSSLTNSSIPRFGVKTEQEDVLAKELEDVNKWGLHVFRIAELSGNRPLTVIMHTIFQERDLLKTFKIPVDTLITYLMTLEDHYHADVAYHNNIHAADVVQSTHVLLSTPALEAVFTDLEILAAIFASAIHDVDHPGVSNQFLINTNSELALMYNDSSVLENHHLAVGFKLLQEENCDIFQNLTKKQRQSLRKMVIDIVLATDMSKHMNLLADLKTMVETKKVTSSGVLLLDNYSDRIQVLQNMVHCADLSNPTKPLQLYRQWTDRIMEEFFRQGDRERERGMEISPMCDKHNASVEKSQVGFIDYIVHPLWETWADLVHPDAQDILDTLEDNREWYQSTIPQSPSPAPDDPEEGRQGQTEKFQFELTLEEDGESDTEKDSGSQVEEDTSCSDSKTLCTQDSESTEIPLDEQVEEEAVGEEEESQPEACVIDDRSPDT
RAF proto-oncogene serine/threonine-protein kinase (Homo sapiens), sequence (P04049 whole entry): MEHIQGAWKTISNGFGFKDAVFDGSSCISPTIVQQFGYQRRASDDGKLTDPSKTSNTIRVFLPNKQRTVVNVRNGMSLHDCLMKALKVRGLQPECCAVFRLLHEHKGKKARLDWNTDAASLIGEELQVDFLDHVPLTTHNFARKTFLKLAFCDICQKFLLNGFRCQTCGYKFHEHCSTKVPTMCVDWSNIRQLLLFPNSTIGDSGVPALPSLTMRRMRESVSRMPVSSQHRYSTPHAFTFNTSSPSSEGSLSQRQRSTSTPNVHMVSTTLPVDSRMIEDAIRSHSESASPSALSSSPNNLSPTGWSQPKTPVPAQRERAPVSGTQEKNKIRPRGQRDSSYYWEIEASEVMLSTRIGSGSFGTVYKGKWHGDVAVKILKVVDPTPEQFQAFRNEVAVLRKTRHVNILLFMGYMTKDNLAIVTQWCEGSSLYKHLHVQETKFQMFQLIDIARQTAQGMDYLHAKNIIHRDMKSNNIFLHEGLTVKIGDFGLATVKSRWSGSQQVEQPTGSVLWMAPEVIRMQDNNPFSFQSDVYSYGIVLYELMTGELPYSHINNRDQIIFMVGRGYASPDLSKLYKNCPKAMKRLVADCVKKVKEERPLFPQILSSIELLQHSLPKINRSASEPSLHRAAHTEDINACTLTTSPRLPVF
3',5'-cyclic-AMP phosphodiesterase 4C, sequence (Q08493 whole entry): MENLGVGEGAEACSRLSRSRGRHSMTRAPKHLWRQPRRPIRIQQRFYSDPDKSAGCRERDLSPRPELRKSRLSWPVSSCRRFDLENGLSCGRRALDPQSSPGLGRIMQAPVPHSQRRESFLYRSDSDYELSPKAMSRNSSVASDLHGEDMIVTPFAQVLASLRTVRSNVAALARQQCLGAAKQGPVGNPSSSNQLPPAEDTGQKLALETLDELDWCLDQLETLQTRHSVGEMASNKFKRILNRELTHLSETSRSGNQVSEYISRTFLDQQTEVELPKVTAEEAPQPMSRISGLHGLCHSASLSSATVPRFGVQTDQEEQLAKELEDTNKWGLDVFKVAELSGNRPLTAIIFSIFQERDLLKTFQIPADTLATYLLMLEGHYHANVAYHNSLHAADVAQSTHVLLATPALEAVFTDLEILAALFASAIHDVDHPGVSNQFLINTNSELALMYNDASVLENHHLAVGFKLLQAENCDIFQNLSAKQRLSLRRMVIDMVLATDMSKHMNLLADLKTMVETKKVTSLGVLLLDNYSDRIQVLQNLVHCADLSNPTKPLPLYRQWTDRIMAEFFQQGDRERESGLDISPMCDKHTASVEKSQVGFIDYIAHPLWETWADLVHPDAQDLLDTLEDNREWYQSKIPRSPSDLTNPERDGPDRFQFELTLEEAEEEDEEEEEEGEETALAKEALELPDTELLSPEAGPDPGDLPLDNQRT
3',5'-cyclic-AMP phosphodiesterase 4A, sequence (P27815 whole entry): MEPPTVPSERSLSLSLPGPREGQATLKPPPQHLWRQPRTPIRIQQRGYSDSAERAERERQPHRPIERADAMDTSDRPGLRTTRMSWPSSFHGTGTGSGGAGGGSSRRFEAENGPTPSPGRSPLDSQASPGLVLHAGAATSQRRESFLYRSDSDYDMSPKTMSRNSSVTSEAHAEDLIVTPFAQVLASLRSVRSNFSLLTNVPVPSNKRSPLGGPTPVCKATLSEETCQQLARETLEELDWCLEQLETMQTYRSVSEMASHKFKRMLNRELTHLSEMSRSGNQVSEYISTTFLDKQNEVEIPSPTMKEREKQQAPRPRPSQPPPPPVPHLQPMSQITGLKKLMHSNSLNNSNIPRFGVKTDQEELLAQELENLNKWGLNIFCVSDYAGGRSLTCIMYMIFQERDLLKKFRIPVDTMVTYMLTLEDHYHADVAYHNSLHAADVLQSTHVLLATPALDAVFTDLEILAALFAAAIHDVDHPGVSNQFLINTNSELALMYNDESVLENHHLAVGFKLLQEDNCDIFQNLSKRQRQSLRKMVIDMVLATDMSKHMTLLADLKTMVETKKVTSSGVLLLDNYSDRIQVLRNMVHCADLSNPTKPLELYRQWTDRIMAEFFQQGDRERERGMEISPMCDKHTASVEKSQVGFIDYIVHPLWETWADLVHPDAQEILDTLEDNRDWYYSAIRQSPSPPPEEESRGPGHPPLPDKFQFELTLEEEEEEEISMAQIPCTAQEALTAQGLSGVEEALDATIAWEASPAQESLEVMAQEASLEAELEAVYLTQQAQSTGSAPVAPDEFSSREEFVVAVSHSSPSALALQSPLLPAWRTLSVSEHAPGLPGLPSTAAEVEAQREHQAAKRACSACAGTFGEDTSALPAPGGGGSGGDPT
Mitogen-activated protein kinase 13 (Homo sapiens), sequence (O15264 whole entry): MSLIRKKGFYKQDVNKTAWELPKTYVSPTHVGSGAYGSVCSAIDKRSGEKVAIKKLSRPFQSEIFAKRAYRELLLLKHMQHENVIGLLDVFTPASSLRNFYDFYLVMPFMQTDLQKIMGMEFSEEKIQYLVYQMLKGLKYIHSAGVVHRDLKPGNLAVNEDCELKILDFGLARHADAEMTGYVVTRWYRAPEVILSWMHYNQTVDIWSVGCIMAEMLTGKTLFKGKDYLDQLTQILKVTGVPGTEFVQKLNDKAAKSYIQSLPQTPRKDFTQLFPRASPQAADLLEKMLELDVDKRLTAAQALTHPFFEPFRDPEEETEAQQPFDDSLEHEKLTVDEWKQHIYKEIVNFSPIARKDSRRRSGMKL
Mitogen-activated protein kinase 9 (Homo sapiens), sequence (P45984 whole entry, looked up): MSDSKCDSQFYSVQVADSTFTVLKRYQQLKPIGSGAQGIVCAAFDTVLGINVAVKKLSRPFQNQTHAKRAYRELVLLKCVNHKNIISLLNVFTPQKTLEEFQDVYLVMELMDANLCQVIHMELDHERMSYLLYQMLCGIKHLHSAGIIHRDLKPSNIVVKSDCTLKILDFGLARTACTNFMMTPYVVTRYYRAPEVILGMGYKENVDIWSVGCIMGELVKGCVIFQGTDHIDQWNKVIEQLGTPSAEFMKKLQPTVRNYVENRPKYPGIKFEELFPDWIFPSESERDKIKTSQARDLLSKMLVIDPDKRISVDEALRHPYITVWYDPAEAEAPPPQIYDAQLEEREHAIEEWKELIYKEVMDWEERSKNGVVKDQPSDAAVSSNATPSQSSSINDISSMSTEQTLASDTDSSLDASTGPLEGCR
3',5'-cyclic-AMP phosphodiesterase 4B, sequence (Q07343 whole entry): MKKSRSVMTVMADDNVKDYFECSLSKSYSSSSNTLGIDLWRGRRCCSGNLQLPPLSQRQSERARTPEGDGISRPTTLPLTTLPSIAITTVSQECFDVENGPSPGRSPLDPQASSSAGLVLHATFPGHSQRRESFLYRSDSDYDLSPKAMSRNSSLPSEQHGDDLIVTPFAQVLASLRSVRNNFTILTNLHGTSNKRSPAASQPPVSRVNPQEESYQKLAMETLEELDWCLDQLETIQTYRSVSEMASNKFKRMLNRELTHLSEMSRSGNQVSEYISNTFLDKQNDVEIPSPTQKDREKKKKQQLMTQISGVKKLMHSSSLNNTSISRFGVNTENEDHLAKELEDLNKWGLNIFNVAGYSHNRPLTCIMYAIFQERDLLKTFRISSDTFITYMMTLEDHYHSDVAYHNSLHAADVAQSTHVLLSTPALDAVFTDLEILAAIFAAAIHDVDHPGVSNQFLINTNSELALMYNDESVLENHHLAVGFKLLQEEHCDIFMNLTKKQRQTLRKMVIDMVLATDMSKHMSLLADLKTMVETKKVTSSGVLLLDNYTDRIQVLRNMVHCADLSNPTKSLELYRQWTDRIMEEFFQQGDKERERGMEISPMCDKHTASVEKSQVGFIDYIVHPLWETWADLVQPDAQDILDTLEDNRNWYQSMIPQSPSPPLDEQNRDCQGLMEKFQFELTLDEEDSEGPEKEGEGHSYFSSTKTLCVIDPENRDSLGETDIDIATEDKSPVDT
Mitogen-activated protein kinase 14, sequence (Q16539 whole entry): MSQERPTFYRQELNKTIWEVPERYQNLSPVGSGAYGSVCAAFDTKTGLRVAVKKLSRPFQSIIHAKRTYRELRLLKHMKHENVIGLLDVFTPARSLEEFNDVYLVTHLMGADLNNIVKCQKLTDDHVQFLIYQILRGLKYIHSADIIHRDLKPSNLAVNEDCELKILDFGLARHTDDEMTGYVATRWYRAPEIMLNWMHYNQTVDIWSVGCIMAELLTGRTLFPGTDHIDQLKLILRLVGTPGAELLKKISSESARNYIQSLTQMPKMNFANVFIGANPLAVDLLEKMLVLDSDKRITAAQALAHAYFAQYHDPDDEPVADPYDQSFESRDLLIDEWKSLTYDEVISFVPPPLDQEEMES

Q: For `CC(=O)Nc1cc(-c2c(-c3ccc(F)cc3)nc([S+](C)[O-])n2C)ccn1` (stereo unspecified), which inhibition [1] is on record?
A: 31%

Q: What about the AUC(0-t) [2] of the same compound?
A: 0.79 µM·h

Q: And the fraction unbound [3]?
A: 0.5

Q: And the inhibition [4]?
A: 35%

Q: And the IC50 [5]?
A: 6.4 µM

Q: And the half-life [6]?
A: 2.8 h

Q: And the Cmax [7]?
A: 140 nM

Q: What about the half-life [8] of the same compound?
A: 3.2 h

Q: What about the Tmax [9] of the same compound?
A: 3.3 h

Q: What about the inhibition [10] of the same compound?
A: inactive

Q: And the inhibition [11]?
A: 36%

Q: And the AUC(0-inf) [12]?
A: 3.58 µM·h

Q: And the Cmax [13]?
A: 140 nM

Q: What about the Tmax [14] of the same compound?
A: 2 h

Q: And the Cmax [15]?
A: 590 nM

Q: And the AUC(0-inf) [16]?
A: 3.05 µM·h

Q: And the AUC(0-t) [17]?
A: 2.65 µM·h

Q: And the Cmax [18]?
A: 200 nM

Q: And the IC50 [19]?
A: 2.9 µM

Q: And the inhibition [20]?
A: 51%

Q: And the Activity (Homo sapiens [21])?
A: Non-Toxic

Q: What about the IC50 [22] of the same compound?
A: 1.1 µM

Q: What about the AUC(0-t) [23] of the same compound?
A: 3.4 µM·h

Q: What about the Tmax [24] of the same compound?
A: 2.2 h

Q: What about the AUC(0-inf) [25] of the same compound?
A: 1.04 µM·h

Q: What about the AUC(0-inf) [26] of the same compound?
A: 0.82 µM·h

Q: And the AUC(0-t) [27]?
A: 0.95 µM·h

Q: What about the Cmax [28] of the same compound?
A: 310 to 314 nM

Q: What about the Tmax [29] of the same compound?
A: 1.5 h

Q: And the AUC(0-t) [30]?
A: 1.99 µM·h

Q: And the IC50 [31]?
A: 0.71 µM

Q: And the half-life [32]?
A: 3.4 h

Q: And the half-life [33]?
A: 2.7 h

Q: What about the Tmax [34] of the same compound?
A: 2.9 h

Q: And the AUC(0-t) [35]?
A: 0.73 µM·h

Q: What about the half-life [36] of the same compound?
A: 2.8 h

Q: What about the IC50 [37] of the same compound?
A: 0.2 to 0.4 µM

Q: What about the AUC(0-inf) [38] of the same compound?
A: 2.24 µM·h

Q: What about the IC50 [39] of the same compound?
A: 1.9 µM

Q: What about the Tmax [40] of the same compound?
A: 2.3 h

Q: What about the inhibition (Homo sapiens [41]) of the same compound?
A: inactive

Q: And the Tmax [42]?
A: 3.7 h

Q: And the IC50 [43]?
A: 0.8 µM

Q: What about the half-life [44] of the same compound?
A: 3.3 h

Q: And the AUC(0-inf) [45]?
A: 0.88 µM·h

Q: And the Cmax [46]?
A: 420 nM
